Data taken from ChEMBL document CHEMBL1123980, “Serotonergic properties of spiroxatrine enantiomers” (J Med Chem, 1988).

Legend:
[1] = biological target: T1, 5-hydroxytryptamine receptor 1A (Rattus norvegicus, UniProt P19327); assay: Binding affinity against 5-hydroxytryptamine 1A receptor of rat was determined using [3H]8-OH-DPAT in binding assay
T1 sequence (P19327 whole entry): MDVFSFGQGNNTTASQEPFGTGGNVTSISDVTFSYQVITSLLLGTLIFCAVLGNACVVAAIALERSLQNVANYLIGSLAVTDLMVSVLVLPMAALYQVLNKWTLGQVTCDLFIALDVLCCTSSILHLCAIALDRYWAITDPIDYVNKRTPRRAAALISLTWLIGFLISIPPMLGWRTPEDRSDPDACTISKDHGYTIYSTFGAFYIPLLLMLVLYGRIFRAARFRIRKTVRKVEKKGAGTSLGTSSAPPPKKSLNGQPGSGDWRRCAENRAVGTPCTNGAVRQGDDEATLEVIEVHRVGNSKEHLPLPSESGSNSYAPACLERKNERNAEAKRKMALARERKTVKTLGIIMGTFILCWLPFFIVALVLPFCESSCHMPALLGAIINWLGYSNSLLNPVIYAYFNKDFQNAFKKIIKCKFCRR
Method in brief: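 Rat (male Sprague-Dawley) cerebral cortex membranes, washed 4 times with a 10 min 37 °C preincubation, 10 mg wet tissue/mL. 1 nM [3H]-8-OH-DPAT in 50 mM Tris, 3 mM CaCl2, pargyline, pH 7.4; 15 min, 37 °C; filtration on PEI-treated GF/B filters, scintillation counting. Nonspecific binding with 10 µM 5-HT. IC50 read graphically and converted to apparent Ki (Cheng-Prusoff).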

[2] = biological target: 5-hydroxytryptamine receptor 1B (Rattus norvegicus, UniProt P28564); assay: Binding affinity towards 5-hydroxytryptamine 1B receptor in rat was determined using 50 uL of [125I]ICYP in binding assay
Chain of 5-hydroxytryptamine receptor 1B (P28564 whole entry): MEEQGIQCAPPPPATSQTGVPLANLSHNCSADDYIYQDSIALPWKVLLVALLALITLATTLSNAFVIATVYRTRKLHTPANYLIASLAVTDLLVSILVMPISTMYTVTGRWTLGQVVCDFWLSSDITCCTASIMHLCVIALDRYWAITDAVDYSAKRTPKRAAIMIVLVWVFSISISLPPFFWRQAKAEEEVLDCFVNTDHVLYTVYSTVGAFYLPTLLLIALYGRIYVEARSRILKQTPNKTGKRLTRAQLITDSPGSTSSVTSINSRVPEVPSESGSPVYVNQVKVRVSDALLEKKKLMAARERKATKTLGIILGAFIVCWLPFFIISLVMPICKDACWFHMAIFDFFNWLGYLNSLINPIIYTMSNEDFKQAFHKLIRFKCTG
Method in brief: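 [125I]ICYP at 150 pM final, in Tris/CaCl2/pargyline medium with 60 µM (-)-isoproterenol to block β-adrenergic sites. 15 min at 37 °C; ice-cold phosphate dilution, GF/B filtration, gamma counting. Nonspecific binding with 10 µM 5-HT.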

[3] = biological target: Serotonin 2 (5-HT2) receptor (Rattus norvegicus, UniProt P30994+P08909+P14842); assay: Binding affinity towards serotonin 5-hydroxytryptamine 2 receptor of rat determined using 0.5 nM of [3H]ketanserin in binding assay; assay type: protein assay
Method in brief: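 0.5 nM [3H]ketanserin in the same buffer, no CaCl2 or pargyline; 15 min at 37 °C; filtration and scintillation counting. Nonspecific binding with 10 µM methysergide. IC50 read graphically and converted to apparent Ki (Cheng-Prusoff).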

[4] = biological target: T2, Adrenergic receptor alpha-1 (Rattus norvegicus, UniProt P15823+P23944+P43140); assay: Binding affinity against alpha-1 adrenergic receptor of rat was determined using 0.5 nM of [3H]WB-4101 in binding assay; assay type: protein assay
T2 sequence (P15823 whole entry): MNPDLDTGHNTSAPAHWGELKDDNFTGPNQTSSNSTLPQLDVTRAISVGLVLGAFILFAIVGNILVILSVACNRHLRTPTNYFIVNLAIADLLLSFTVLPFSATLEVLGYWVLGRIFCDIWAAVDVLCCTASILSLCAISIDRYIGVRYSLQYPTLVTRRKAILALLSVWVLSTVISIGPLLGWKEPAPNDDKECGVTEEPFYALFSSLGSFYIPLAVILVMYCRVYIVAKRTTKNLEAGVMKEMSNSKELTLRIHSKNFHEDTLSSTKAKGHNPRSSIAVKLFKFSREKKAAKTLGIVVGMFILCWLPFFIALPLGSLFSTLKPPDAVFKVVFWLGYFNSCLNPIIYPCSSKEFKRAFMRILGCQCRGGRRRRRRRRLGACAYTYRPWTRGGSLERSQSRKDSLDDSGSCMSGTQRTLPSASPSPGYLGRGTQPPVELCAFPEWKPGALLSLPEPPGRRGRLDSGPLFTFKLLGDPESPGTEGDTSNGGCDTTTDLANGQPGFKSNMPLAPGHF
T2 sequence (P23944 whole entry): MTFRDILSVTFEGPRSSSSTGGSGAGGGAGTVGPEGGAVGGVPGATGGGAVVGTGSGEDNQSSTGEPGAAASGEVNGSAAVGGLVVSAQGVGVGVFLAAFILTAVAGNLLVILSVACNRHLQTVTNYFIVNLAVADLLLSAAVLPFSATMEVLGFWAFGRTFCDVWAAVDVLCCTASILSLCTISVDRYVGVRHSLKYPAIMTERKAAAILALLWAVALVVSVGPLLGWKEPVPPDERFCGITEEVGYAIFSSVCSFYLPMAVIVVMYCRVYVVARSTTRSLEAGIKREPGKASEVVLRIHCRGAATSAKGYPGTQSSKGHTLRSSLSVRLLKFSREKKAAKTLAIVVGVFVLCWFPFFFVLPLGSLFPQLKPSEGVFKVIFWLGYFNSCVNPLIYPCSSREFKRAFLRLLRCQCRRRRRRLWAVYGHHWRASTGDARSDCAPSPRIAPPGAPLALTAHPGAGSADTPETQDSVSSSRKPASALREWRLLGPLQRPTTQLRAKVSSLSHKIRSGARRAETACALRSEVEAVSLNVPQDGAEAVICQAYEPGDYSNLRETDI
T2 sequence (P43140 whole entry): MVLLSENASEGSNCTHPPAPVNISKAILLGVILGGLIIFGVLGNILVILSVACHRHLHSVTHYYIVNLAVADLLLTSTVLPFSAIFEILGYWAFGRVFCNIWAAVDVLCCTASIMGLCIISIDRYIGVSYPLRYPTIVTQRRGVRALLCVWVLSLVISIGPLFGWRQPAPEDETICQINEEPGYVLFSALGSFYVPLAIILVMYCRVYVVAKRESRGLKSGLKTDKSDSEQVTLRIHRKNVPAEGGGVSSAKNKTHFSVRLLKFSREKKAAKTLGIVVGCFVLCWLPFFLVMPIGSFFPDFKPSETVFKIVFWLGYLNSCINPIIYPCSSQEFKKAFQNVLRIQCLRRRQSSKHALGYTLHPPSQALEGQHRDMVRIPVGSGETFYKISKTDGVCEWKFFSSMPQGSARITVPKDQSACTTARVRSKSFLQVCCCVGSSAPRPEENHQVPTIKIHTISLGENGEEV
Method in brief: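 Washed rat cerebral cortex membranes at 10 mg wet tissue/mL, under the 8-OH-DPAT assay conditions (Tris/CaCl2/pargyline, pH 7.4, 15 min, 37 °C, filtration). Final [3H]WB4101 0.5 nM, with 1 µM 5-HT added to mask 5-HT1A sites. Nonspecific binding with 1 µM prazosin. Apparent Ki from graphical IC50 via Cheng-Prusoff.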

D(2) dopamine receptor = D(2) dopamine receptor (Rattus norvegicus, UniProt P61169); assay: Binding affinity against Dopamine receptor D2 of rat was determined using 2 nM of [3H]sulpiride in binding assay
Chain of D(2) dopamine receptor (P61169 whole entry): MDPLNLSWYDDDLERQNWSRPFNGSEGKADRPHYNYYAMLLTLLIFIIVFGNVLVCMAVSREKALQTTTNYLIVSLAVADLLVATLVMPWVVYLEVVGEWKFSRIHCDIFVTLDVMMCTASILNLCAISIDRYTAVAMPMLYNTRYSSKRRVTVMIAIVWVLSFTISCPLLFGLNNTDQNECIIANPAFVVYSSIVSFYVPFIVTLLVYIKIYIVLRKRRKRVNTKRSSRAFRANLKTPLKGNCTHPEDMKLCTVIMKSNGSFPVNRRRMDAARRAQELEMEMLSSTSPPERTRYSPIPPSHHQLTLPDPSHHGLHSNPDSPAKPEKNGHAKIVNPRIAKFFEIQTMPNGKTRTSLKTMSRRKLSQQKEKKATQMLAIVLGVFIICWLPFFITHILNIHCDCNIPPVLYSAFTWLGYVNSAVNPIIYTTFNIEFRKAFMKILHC
Method in brief: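 Striatal membranes from male Sprague-Dawley rats in Tris buffer with 108 mM NaCl, 4.7 mM KCl, 1.3 mM CaCl2, pH 7.4, 4 mg wet tissue/mL. Final [3H]sulpiride 2 nM; incubated 20 min at 37 °C, then vacuum filtration. Specific binding defined with 1 µM spiperone. IC50 read graphically and converted to apparent Ki (Cheng-Prusoff).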

Row | Compound | Ki [1] [nM] | Ki [2] [nM] | Ki [3] [nM] | Ki [4] [nM] | Ki (D(2) dopamine receptor) [nM]
1 | O=C1NCN(c2ccccc2)C12CCN(CC1COc3ccccc3O1)CC2 (stereo in doubt; (+)) [SPIROXATRINE] | 21 | > 10000 | 858 | 1050 | 1.45
2 | O=C1NCN(c2ccccc2)C12CCN(CC1COc3ccccc3O1)CC2 (stereo in doubt; (-)) [SPIROXATRINE] | 1.9 | > 10000 | 113 | 149 | 0.22
